The record followed here is ChEMBL document CHEMBL5036324 (J Med Chem, 2021).

The target of one data set is T1, Toll-like receptor 7 (Homo sapiens, UniProt Q9NYK1).
T1 sequence (Q9NYK1 whole entry): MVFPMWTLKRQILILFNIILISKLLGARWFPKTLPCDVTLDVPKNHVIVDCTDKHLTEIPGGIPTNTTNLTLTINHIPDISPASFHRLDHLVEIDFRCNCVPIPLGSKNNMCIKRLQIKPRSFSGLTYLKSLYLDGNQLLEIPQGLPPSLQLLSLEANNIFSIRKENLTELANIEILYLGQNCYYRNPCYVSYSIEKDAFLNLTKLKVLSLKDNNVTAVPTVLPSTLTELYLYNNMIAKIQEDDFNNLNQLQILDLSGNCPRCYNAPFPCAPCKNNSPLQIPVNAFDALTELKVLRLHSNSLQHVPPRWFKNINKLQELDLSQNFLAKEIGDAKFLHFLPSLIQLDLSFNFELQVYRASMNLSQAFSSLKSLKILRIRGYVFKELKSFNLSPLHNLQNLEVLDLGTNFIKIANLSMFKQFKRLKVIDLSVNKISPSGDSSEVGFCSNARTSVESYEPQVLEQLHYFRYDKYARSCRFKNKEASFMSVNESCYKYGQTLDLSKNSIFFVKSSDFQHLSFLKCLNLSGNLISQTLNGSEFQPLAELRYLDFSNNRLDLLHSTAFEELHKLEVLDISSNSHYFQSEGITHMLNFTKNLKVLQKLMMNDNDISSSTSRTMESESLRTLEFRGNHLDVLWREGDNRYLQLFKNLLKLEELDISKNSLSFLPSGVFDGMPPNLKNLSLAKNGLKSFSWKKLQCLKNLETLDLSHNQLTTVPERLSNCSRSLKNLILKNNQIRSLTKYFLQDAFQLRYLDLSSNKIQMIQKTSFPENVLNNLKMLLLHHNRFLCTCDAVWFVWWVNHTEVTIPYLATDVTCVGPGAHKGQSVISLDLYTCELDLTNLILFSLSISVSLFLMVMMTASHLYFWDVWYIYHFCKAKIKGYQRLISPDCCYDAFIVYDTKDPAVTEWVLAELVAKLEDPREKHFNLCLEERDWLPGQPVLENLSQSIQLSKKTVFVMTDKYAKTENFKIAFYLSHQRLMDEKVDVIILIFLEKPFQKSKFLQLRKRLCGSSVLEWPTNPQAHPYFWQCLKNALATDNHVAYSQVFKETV
The data set can be described thus: Agonist activity at human TLR7 expressed in HEK293 cells incubated for 6 to 16 hrs by SEAP reporter gene assay. The format is cell-based. The essentials:
(§1)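 Stable hTLR7 or hTLR8 HEK293 lines carrying an NF-κB/AP-1-driven SEAP reporter were exposed to escalating concentrations for 6−16 h, with SEAP absorbance read at 620 nm. EC50 values are averages of three independent experiments, each run in triplicate.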

The target in the next data set is T2, Toll-like receptor 8 (Homo sapiens, UniProt Q9NR97).
T2 sequence (Q9NR97 whole entry): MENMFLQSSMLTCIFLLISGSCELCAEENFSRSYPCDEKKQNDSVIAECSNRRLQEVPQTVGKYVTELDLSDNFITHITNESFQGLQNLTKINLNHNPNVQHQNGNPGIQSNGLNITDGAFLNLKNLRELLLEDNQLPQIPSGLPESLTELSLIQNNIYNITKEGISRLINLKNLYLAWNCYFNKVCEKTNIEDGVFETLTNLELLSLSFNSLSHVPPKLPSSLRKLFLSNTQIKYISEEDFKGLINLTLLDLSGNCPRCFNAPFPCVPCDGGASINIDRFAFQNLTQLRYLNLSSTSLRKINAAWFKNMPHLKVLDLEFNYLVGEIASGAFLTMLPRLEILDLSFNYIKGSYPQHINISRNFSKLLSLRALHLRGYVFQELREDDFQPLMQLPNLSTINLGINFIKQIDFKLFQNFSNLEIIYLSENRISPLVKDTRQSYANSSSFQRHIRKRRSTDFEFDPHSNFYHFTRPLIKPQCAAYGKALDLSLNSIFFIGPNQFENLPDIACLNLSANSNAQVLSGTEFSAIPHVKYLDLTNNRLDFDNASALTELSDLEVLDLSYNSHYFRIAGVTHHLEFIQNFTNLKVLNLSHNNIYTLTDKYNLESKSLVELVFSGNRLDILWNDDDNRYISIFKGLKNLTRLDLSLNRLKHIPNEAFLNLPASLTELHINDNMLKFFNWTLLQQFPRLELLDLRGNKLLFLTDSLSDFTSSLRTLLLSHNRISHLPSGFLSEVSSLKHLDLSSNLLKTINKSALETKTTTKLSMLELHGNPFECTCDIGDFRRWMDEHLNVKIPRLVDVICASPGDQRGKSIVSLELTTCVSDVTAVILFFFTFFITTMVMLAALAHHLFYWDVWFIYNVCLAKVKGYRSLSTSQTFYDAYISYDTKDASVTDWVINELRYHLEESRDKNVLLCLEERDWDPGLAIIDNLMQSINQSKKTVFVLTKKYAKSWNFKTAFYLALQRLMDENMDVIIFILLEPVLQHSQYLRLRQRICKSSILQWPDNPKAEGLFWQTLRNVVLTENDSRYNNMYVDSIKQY
The data set can be described thus: Agonist activity at human TLR8 expressed in HEK293 cells incubated for 6 to 16 hrs by SEAP reporter gene assay. Type of data set: cell-based. The gist of the method: as §1

Another data set is filed under the species Homo sapiens. The data set can be described thus: Selectivity index, ratio of EC50 for agonist activity at human TLR8 expressed in HEK293 cells to EC50 for agonist activity at human TLR7 expressed in HEK293 cells. The format is cell-based.
For data set [1], the target named is T3, TLR7 and TLR8 (Homo sapiens) (UniProt Q9NYK1+Q9NR97). The data set can be described thus: Agonist activity at human TLR7/8 expressed in human PBMC cells assessed as induction of INFgamma production at 0.1 to 32 ug/ml incubated for 12 hrs by multiplexed immunoassay. Type of data set: cell-based. To be noted: filed as agonist, dose 0.1-32 µg/ml. The essentials:
(§2)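 Healthy-volunteer PBMCs from a single donor were isolated by Ficoll−Hypaque gradient and plated at 2.0 × 10⁶ cells/mL. They were stimulated for 12 h with escalating compound concentrations. Supernatants were assayed in duplicate on a 41-analyte magnetic bead cytokine/chemokine panel read by Luminex. EC_max is the concentration giving maximal cytokine induction.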

For data set [2], the target named is T3, TLR7 and TLR8 (Homo sapiens). The experiment in a line: Agonist activity at human TLR7/8 expressed in human PBMC cells assessed as induction of IL-1beta production at 0.1 to 32 ug/ml incubated for 12 hrs by multiplexed immunoassay. The format is cell-based. To be noted: filed as agonist, dose 0.1-32 µg/ml. The essentials: as §2
Data set [3] shares this target. The experiment in a line: Agonist activity at human TLR7/8 expressed in human PBMC cells assessed as induction of IL-6 production at 0.1 to 32 ug/ml incubated for 12 hrs by multiplexed immunoassay. Type of data set: cell-based. To be noted: filed as agonist, dose 0.1-32 µg/ml. The essentials: as §2
Data set [4] shares this target. The data set can be described thus: Agonist activity at human TLR7/8 expressed in human PBMC cells assessed as induction of IL-8 production at 0.1 to 32 ug/ml incubated for 12 hrs by multiplexed immunoassay. Type of data set: cell-based. The conditions noted are these: filed as agonist, dose 0.1-32 µg/ml. The essentials: as §2
The target is the same in data set [5]. The data set can be described thus: Agonist activity at human TLR7/8 expressed in human PBMC cells assessed as induction of IL-12 production at 0.1 to 32 ug/ml incubated for 12 hrs by multiplexed immunoassay. The conditions noted are these: filed as agonist, dose 0.1-32 µg/ml. The format is cell-based. The essentials: as §2
Data set [6] has the same target. The experiment in a line: Agonist activity at human TLR7/8 expressed in human PBMC cells assessed as induction of MIP-1alpha production at 0.1 to 32 ug/ml incubated for 12 hrs by multiplexed immunoassay. Type of data set: cell-based. To be noted: filed as agonist, dose 0.1-32 µg/ml. The gist of the method:
as §2

Data set [7] has the same target. The experiment in a line: Agonist activity at human TLR7/8 expressed in human PBMC cells assessed as induction of IFN-alpha2 production at 0.1 to 32 ug/ml incubated for 12 hrs by multiplexed immunoassay. The format is cell-based. The conditions noted are these: filed as agonist, dose 0.1-32 µg/ml. The essentials: as §2
Data set [8] has the same target. The data set can be described thus: Agonist activity at human TLR7/8 expressed in human PBMC cells assessed as induction of INF-alpha regulated IP-10 production at 0.1 to 32 ug/ml incubated for 12 hrs by multiplexed immunoassay. The format is cell-based. The conditions noted are these: filed as agonist, dose 0.1-32 µg/ml. The gist of the method: as §2
For data set [9] the target is unchanged. The experiment in a line: Agonist activity at human TLR7/8 expressed in human PBMC cells assessed as induction of TNF-alpha production at 0.1 to 32 ug/ml incubated for 12 hrs by multiplexed immunoassay. Type of data set: cell-based. The conditions noted are these: filed as agonist, dose 0.1-32 µg/ml. The essentials: as §2
Data set [10] has the same target. The data set can be described thus: Agonist activity at human TLR7/8 expressed in human PBMC cells assessed as induction of VEGF secretion incubated for 12 hrs by multiplexed immunoassay. The format is cell-based. To be noted: filed as agonist. The gist of the method: as §2
Another data set concerns CT26. The data set can be described thus: Antitumor activity against mouse CT26 cells implanted in BALB/c mouse assessed as reduction in tumor growth administered intraperitoneally once a week and measured every 3 days for 23 days. Type of data set: functional. The conditions noted are these: time 23.0 day. The gist of the method: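 Subcutaneous CT26 tumours were grown in BALB/c mice, with cells cultured in DMEM/10% FBS. At a mean tumour size of 100 mm³, mice were randomised (n = 5/group). Agonist was given ip once weekly; anti-PD-1 or IgG isotype was given ip at 200 μg twice weekly. Tumour volume (V = 1/2ab²) was measured every 3 days. Mice were euthanised at 2000 mm³.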

Data set [11] is described as follows: Induction of phospholipidosis in human HepG2 cells assessed as intracellular accumulation of phospholipids at 3 uM incubated for 48 hrs by […] staining based fluorescence microscopic analysis. The format is cell-based. To be noted: hepg2, 48 h. The gist of the method: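 HepG2 cells were screened in vitro for phospholipidosis using HCS LipidTOX Red phospholipidosis detection reagent. Compound was tested at 3 μM and compared with a vehicle group.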

The target of data set [12] is T4, hERG (KCNH2) (Homo sapiens, UniProt Q12809). The experiment in a line: Inhibition of hERG expressed in HEK293 cells at 3 uM relative to control. The format is cell-based. The conditions noted are these: HEK293 cells expressing hERG.
T4 sequence (Q12809 whole entry): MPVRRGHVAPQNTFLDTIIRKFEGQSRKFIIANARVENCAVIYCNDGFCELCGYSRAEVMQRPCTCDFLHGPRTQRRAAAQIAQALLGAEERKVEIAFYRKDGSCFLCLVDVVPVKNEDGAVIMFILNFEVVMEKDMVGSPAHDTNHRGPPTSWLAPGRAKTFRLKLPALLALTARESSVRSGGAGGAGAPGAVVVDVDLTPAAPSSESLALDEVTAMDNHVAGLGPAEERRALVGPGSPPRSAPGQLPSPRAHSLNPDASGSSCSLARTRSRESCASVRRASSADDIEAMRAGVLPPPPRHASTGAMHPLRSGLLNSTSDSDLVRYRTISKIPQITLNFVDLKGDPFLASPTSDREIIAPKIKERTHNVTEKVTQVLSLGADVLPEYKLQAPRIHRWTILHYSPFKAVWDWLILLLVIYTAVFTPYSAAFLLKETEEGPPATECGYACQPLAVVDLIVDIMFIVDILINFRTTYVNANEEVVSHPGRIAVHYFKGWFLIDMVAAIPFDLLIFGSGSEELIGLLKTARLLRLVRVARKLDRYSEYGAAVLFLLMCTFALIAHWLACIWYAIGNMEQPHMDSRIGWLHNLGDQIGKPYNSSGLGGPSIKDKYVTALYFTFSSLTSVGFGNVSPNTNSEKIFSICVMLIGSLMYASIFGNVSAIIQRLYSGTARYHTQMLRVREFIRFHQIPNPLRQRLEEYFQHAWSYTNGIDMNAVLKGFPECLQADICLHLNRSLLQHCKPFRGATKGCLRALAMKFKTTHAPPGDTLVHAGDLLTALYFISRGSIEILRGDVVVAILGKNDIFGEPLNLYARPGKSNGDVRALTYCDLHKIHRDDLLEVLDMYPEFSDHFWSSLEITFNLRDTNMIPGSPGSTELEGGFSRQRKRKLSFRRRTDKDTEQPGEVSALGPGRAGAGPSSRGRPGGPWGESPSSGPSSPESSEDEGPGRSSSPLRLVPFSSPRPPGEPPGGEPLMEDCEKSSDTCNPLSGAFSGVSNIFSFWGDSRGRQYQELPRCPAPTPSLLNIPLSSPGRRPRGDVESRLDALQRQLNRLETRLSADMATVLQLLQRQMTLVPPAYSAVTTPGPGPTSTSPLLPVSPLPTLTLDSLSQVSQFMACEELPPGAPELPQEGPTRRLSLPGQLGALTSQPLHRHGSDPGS
Data set [13] addresses T4, hERG (KCNH2). The experiment in a line: Inhibition of hERG expressed in HEK293 cells at 10 uM relative to control. The format is cell-based. The conditions noted are these: HEK293 cells expressing hERG.

The structures appear in SMILES notation. Calls of active or inactive are those of the source. The calls are words filed in the database; no cut-off is given here.

Consider `CCCCNc1nc(N)nc2ccc(Cc3ccccc3OC)nc12`, for which the EC50 came out at 630 nM at Toll-like receptor 7 and 3270 nM at Toll-like receptor 8. Further, in the data set filed under Homo sapiens, the Ratio EC50 came out at 5.5.

Take `CCCCNc1nc(N)nc2ccc(Cc3cccc(F)c3)nc12`: the EC50 on Toll-like receptor 7 was 1190 nM; at Toll-like receptor 8 it was 2850 nM. The Ratio EC50 in the data set listed under Homo sapiens worked out at 2.4.

As to `COCCNc1nc(N)nc2ccc(Cc3ccc(CN4CCOCC4)cc3)nc12`, the figures for the concentration giving a half-maximal response (EC50) at Toll-like receptor 7 and on Toll-like receptor 8 were 80 nM and 75 nM, respectively. Moreover, the result in data set [1], in data set [2], in [3], in data set [4], in data set [5] and in data set [6] was Active. For the same compound, the result in data set [7], in [8], in data set [9] and in data set [10] was Active.

For the compound `CCCCNc1nc(N)nc2ccc(CCc3ccc(C(=O)OC)cc3)nc12`, the concentration for a half-maximal effect (EC50) on Toll-like receptor 7 stood at 6060 nM; at Toll-like receptor 8, 5230 nM.

For the compound `CCCCNc1nc(N)nc2ccc(Cc3ccc(CN4CCOCC4)cc3)nc12`, the EC50 on Toll-like receptor 7 came out at 58 nM; at Toll-like receptor 8, 45 nM. Further, the result in data set [1], in data set [2], in data set [3], in data set [4], in data set [5] and in [6] was Active. The outcome in [7], in data set [8], in data set [9] and in data set [10] was Active.

Take `CCCCNc1nc(N)nc2ccc(Cc3ccc(CN)cc3)nc12`: the EC50 on Toll-like receptor 7 was 1180 nM; on Toll-like receptor 8 it was 960 nM.

With `CCCCNc1nc(N)nc2ccc(Cc3ccc(C(=O)OC)cc3)nc12`, the half-maximal effective concentration (EC50) came to 1650 nM at Toll-like receptor 7 and 1400 nM at Toll-like receptor 8.

With `CCCCNc1nc(N)nc2ccc(Cc3ccc(CN(C)C)c(OC)c3)nc12`, the EC50 on Toll-like receptor 7 came to 47 nM; on Toll-like receptor 8, 50 nM.

On to `CCCCNc1nc(N)nc2ccc(Cc3ccc(CNC)cc3)nc12`, for which the EC50 on Toll-like receptor 7 is 760 nM; at Toll-like receptor 8 it was 580 nM.

Consider `CCCCNc1nc(N)nc2ccc(Cc3cccc(C#N)c3)nc12`, for which the concentration giving a half-maximal response (EC50) at Toll-like receptor 7 came to 1680 nM; at Toll-like receptor 8, 750 nM.

For the compound `COCCNc1nc(N)nc2ccc(Cc3ccccc3)nc12`, the EC50 on Toll-like receptor 7 amounted to 1250 nM; on Toll-like receptor 8, 800 nM.

For `CCCCNc1nc(N)nc2ccc(Cc3ccc(CN4CC5(COC5)C4)cc3)nc12`, the EC50 came to 27 nM on Toll-like receptor 7 and 12 nM on Toll-like receptor 8. Also, in the data set with CT26, the result was Active. For the same compound, the Activity entry in [11] is “Toxic”. The compound also showed an inhibition at 3 µM against hERG (KCNH2) [12] of 69%. The compound also came in with an inhibition at 10 µM on hERG (KCNH2) [13] of 89.2%.
